Results pooled from the literature.
Compare with care: the assays were run in different laboratories.
Target: Activin receptor type-1B (ACVR1B, Homo sapiens, UniProt P36896)
Residues used in one study (P36896 24-505): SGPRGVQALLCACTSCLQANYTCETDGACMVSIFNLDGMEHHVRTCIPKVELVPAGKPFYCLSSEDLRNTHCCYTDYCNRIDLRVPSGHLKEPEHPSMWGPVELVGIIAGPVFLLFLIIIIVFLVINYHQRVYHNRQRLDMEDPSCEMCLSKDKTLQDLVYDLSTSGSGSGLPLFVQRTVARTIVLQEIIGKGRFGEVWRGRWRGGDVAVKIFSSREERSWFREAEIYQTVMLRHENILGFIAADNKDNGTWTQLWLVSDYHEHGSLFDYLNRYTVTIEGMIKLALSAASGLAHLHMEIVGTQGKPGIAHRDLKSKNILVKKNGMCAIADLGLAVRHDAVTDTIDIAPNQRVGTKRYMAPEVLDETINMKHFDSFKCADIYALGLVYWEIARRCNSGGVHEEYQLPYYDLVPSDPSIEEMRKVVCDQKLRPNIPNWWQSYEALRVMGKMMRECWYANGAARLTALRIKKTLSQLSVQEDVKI

C#Cc1cnc(Nc2ccnc(CO)c2)nc1Nc1ccccc1S(C)(=O)=NC#N (stereo not drawn)  remaining signal (cell-free assay; 1 µM): 52%
N#Cc1ccc(NC(=O)Nc2ccccc2)cc1  remaining binding (cell-free assay, competition with immobilised ligand; 25 µM): 100%
C=CC(=O)N1CCC([C@@H]2CCNc3c(C(N)=O)c(-c4ccc(Oc5ccccc5)cc4)nn32)CC1  inhibition (enzyme activity, inhibitor; 1 µM): 5%
COc1ccc2oc(-c3ccc4nc(N)oc4c3)c/c(=N\c3ccccc3NC(=O)CCN)c2c1  remaining binding (binding; 1 µM): 108%
Cc1ccc(NC(=O)c2ccnc(C(F)(F)F)c2)cc1-c1cc(OCCO)nc(N2CCOCC2)c1  remaining binding (binding, competition with immobilised ligand; 1 µM): 99%
C1=C/COCc2cc(ccc2OCCN2CCCC2)Nc2nccc(n2)-c2cccc(c2)COC/1  remaining binding (binding; 0.1 µM): 91%
C[C@H]1CC[C@H](n2c3cnccc3c3cnc(Nc4ccc5c(n4)CCN(C(=O)CO)C5)nc32)CC1  remaining binding (cell-free assay, competition with immobilised ligand; 1 µM): 96%
CC#CC(=O)N1CCC[C@H]1c1nc(-c2ccc(C(=O)Nc3ccccn3)cc2)c2c(N)nccn12  inhibition (enzyme activity, inhibitor; 1 µM): 1%
CCCCC(=O)Nc1ccc(-c2ccc3ncn(CCC)c(=O)c3c2)cn1  remaining binding (binding, competition with immobilised ligand; 0.5 µM): 87%
